Experiments:
Caspase-7 = target: T1, Caspase-7 (Homo sapiens, UniProt P55210); assay: Inhibition of human recombinant caspase 7 using Ac-DEVD-AMC substrate assessed as accumulation of cleaved fluorogenic product
T1 sequence (P55210 whole entry): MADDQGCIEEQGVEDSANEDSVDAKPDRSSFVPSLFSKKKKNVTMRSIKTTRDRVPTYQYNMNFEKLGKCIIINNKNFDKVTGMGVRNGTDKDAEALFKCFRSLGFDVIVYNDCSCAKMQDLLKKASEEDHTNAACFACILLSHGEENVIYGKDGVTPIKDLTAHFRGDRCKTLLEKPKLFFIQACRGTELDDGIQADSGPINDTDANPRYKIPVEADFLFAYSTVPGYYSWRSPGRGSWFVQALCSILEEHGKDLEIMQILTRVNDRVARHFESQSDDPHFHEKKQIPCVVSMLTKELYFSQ
How it was run: (§1)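 Inhibitor in DMSO (1−5%) at final 500 μM down to 5 pM in tenfold steps, preincubated 10 min. Peptide-AMC substrate then added (final 10 μM) and reacted 10 min at 37 °C. Released AMC read by fluorescence, excitation 360 nm, emission 460 nm.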

Caspase-3 = target: T2, Caspase-3 (Homo sapiens, UniProt P42574); assay: Inhibition of human recombinant caspase 3 using Ac-DEVD-AMC substrate assessed as accumulation of cleaved fluorogenic product; how it was run: as §1
T2 sequence (P42574 whole entry): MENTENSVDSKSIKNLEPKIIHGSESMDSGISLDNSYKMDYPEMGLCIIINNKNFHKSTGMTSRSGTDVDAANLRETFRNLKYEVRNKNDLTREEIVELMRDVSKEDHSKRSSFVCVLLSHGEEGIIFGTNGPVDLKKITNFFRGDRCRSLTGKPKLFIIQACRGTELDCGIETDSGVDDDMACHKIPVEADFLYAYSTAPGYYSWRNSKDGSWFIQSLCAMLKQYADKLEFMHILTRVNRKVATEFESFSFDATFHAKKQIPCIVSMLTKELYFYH

Caspase-1 = target: T3, Caspase-1 (Homo sapiens, UniProt P29466); assay: Inhibition of human recombinant caspase 1 using Ac-YVAD-AMC substrate assessed as accumulation of cleaved fluorogenic product; how it was run: as §1
T3 sequence (P29466 whole entry): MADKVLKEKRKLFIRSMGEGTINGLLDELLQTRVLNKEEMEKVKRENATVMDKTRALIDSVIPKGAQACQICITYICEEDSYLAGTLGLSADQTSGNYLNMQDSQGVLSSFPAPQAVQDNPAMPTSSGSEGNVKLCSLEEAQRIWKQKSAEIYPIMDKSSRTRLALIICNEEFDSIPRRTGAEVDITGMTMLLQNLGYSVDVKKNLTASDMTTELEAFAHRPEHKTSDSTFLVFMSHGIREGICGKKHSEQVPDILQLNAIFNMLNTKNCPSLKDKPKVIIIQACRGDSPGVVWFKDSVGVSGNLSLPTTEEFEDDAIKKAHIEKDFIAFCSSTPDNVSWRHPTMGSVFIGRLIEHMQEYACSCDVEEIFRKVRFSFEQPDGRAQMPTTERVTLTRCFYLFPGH

Caspase-6 = target: T4, Caspase-6 (Homo sapiens, UniProt P55212); assay: Inhibition of human recombinant caspase 6 using Ac-VEID-AMC substrate assessed as accumulation of cleaved fluorogenic product; how it was run: as §1
T4 sequence (P55212 whole entry): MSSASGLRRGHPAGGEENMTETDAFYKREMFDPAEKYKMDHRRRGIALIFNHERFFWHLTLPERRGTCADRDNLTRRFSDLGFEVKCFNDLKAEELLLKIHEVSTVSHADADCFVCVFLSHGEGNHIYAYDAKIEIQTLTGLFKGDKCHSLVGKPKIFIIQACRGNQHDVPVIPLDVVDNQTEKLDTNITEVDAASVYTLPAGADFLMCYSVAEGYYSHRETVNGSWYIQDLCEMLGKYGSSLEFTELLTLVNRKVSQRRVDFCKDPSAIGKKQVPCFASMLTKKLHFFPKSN

| Structure (SMILES) | IC50 (Caspase-7) | IC50 (Caspase-3) | IC50 (Caspase-1) | IC50 (Caspase-6) |
| --- | --- | --- | --- | --- |
| COC[C@@H]1CCCN1S(=O)(=O)c1cc(F)c2c(c1)C(=O)C(=O)N2 | 6620 nM | > 500000 nM | > 500 µM | > 500 µM |
| CCCCN1C(=O)C(=O)c2cc(S(=O)(=O)N3CCC[C@H]3COC)cc(Br)c21 | 3.3 nM | 46.9 nM | – | – |
| COC[C@@H]1CCCN1S(=O)(=O)c1ccc2c(c1)C(=O)C(=O)N2 | – | – | > 500 µM | 500 µM |
| COC[C@@H]1CCCN1S(=O)(=O)c1cc(Br)c2c(c1)C(=O)C(=O)N2CCCCF | 5.95 nM | 31.5 nM | – | – |
| COC[C@@H]1CCCN1S(=O)(=O)c1cc(Br)c2c(c1)C(=O)C(=O)N2C | 553 nM | 353 nM | – | – |
| COC[C@@H]1CCCN1S(=O)(=O)c1cc(Br)c2c(c1)C(=O)C(=O)N2CCCF | 20.1 nM | 81.4 nM | – | – |
| CCN1C(=O)C(=O)c2cc(S(=O)(=O)N3CCC[C@H]3COC)cc(Br)c21 | – | 133 nM | – | – |
| COC[C@@H]1CCCN1S(=O)(=O)c1cc(Cl)c2c(c1)C(=O)C(=O)N2 | > 500000 nM | > 500000 nM | 500 µM | > 500 µM |
| COC[C@@H]1CCCN1S(=O)(=O)c1cc(Cl)c2c(c1)C(=O)C(=O)N2CCCCF | 55.7 nM | 4.8 nM | 2.59 µM | 500 µM |
| COC[C@@H]1CCCN1S(=O)(=O)c1cc(F)c2c(c1)C(=O)C(=O)N2CCCCF | 39.3 nM | 41 nM | 7.43 µM | 12.9 µM |
| COC[C@@H]1CCCN1S(=O)(=O)c1cc(I)c2c(c1)C(=O)C(=O)N2 | > 500000 nM | > 500000 nM | – | – |
| COC[C@@H]1CCCN1S(=O)(=O)c1cc(Br)c2c(c1)C(=O)C(=O)N2 | > 500000 nM | > 500000 nM | – | – |
| COC[C@@H]1CCCN1S(=O)(=O)c1cc(Br)c2c(c1)C(=O)C(=O)N2CCCCO | 22.7 nM | 2.6 nM | > 500 µM | > 500 µM |

Further lines, results first:

| IC50 (Caspase-7) | IC50 (Caspase-3) | IC50 (Caspase-1) | IC50 (Caspase-6) | Structure (SMILES) |
| --- | --- | --- | --- | --- |
| 20.1 nM | 210 nM | – | – | CCN1C(=O)C(=O)c2cc(S(=O)(=O)N3CCC[C@H]3COC)cc(I)c21 |
| 10500 nM | 1190 nM | – | – | COC[C@@H]1CCCN1S(=O)(=O)c1cc(I)c2c(c1)C(=O)C(=O)N2C |
| 279 nM | 33.2 nM | 500 µM | 500 µM | COC[C@@H]1CCCN1S(=O)(=O)c1cc(I)c2c(c1)C(=O)C(=O)N2CCCCO |
| – | 20.1 nM | > 500 µM | 28.5 µM | COC[C@@H]1CCCN1S(=O)(=O)c1cc(I)c2c(c1)C(=O)C(=O)N2CCCF |
| 157 nM | 26.2 nM | – | – | CCCN1C(=O)C(=O)c2cc(S(=O)(=O)N3CCC[C@H]3COC)cc(Br)c21 |
| 42.4 nM | 124 nM | – | – | CCCN1C(=O)C(=O)c2cc(S(=O)(=O)N3CCC[C@H]3COC)cc(I)c21 |
| 9.7 nM | 2.9 nM | 9.97 µM | 78.9 µM | CCCCN1C(=O)C(=O)c2cc(S(=O)(=O)N3CCC[C@H]3COC)cc(F)c21 |
| 263 nM | 57.7 nM | 500 µM | 500 µM | CCCCN1C(=O)C(=O)c2cc(S(=O)(=O)N3CCC[C@H]3COC)cc(Cl)c21 |
| 907 nM | 17.4 nM | > 500 µM | > 500 µM | CCCCN1C(=O)C(=O)c2cc(S(=O)(=O)N3CCC[C@H]3COC)cc(I)c21 |
| 68.1 nM | 50.7 nM | 500 µM | 500 µM | COC[C@@H]1CCCN1S(=O)(=O)c1cc(I)c2c(c1)C(=O)C(=O)N2CCCCF |
